Source: PubChem
OX1R antag-1 – human HCRTR1 antagonism; O43613; CHO/OX1R cells, Fluo-8 calcium fluorescence, orexin A; inhibition, % at 5 µM; hit rate 0.43% among 330,000; AID 434989;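 active = inhibition above its plate's threshold, mean inhibition of all tested compounds on the plate plus 3 SD, cut at about 37% in these data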;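 also: 0% = orexin A challenge wells and 100% = SB-334867-A antagonist wells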
TAAR1 antag – antagonists of human TAAR1. inhibition, % at 3 µM. CHO RD-HGA16 TAAR1, Fluo-8 calcium fluorescence, antagonist. hit rate 1.5% among 360,000;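 active = inhibition above a per-plate cutoff, the mean inhibition of test compounds on that plate plus 3 SD, cut at about 49% in these data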;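 also: 0% = DMSO plus EC80 beta-PEA response and 100% = DMSO alone without agonist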
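Assay system: CHO-derived RD-HGA16 cells stably expressing human TAAR1 plus Gα16. Timing: 140 s kinetic read after compound, 140 s after agonist. Technique: kinetic Fluo-8 calcium fluorescence measurement. Measure: % inhibition of agonist calcium response.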
CHO parental Ca – signal in parental CHO cells, OX1R antagonist counter-screen | parental CHO-K1, ATP-induced calcium, Fluo-8 fluorescence | inhibition, % at 5.6 µM | hit rate 0.63% among 330,000 | AID 463079;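 active = inhibition above that plate's mean sample inhibition plus 3 SD, cut at about 26% in these data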;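 also: 0% = ATP-challenged DMSO wells and 100% = DMSO wells without ATP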
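test system = CHO parental line | reagent = ATP stimulus | measured by = intracellular calcium via Fluo-8 no-wash fluorescent dye | control set = ATP and no-ATP DMSO wells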
GalR3 antag – antagonists of human GalR3 | O60755 | HEK293 GalR3-CNG cAMP membrane potential fluorescence; galR3 body fused to GalR1 C-terminus | inhibition, % at 3 µM | hit rate 0.44% among 360,000;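 active = inhibition above the screen-wide average plus 3 SD, cut at about 13% in these data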;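 also: forskolin and galanin both at EC90 stimulate the cells; cAMP rise reported by CNG channel membrane potential dye signal; 0% = forskolin plus galanin with DMSO and 100% = forskolin alone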
Target sequence (O60755 1-299 limits assumed): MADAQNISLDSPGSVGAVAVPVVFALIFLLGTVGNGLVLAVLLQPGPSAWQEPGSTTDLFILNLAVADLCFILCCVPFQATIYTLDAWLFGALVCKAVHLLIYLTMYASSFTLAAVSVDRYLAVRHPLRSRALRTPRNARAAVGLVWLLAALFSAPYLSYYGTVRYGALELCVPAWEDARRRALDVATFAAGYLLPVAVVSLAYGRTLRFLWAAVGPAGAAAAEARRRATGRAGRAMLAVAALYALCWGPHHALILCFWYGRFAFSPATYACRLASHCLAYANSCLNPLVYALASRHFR
OX1R antag-2 – OX1R (human) antagonism | O43613 | OX1R-expressing cells, FRET antagonist read-out | inhibition, % at 6.6 µM | hit rate 1.8% among 330,000; in the data active = inhibition mostly above about 38%, no sharp cut-off; inactive = mostly below about 40%;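 also: 0% = agonist challenge alone and 100% = reference antagonist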
TAAR1 agonist – agonists of human TAAR1; Q96RJ0; CHO RD-HGA16 TAAR1, Fluo-8 calcium fluorescence; vehicle wells 0%, saturating PEA agonist 100%; activation, % at 3 µM; hit rate 0.99% among 360,000;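 active = activation above the mean activation of all test compounds in the run plus 3 SD, cut at about 38% in these data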
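Assay system: CHO-derived RD-HGA16 cells with stable Gα16 and human TAAR1; timing: 17-24 h seeding, 75 min 37 °C dye, 30 min RT; read-out: % activation from peak over basal fluorescence ratio, DMSO-to-PEA scaled; measured by: kinetic Fluo-8 calcium fluorescence; benchmarks: low control DMSO, high control PEA (EC100); doses: 3 µM single concentration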
Numbers without * were called inactive; / = no result given. In the library only some 4.2% were active in any assay of this set; here they are far more common.

SMILES	OX1R antag-1	TAAR1 antag	CHO parental Ca	GalR3 antag	OX1R antag-2	TAAR1 agonist
c1ccc(CNc2nc(NCc3cccs3)nc3ccsc23)cc1	/	81.2*	/	-7.6	/	51.9*
COc1ccc(OC)c(NC(=O)C2CCCN(S(=O)(=O)c3cccc4nsnc34)C2)c1 (configuration not stated)	-11.5	20.7	2.4	-2.3	58.4	5.2
CN(C)c1ccc(/C=C/C(=O)c2cccnc2)cc1	68.0*	9.1	49.5*	-3.2	4.4	32.4
O=C(O)c1ccc(S(=O)(=O)c2ccc([N+](=O)[O-])cc2[N+](=O)[O-])cc1	-7.1	-2.5	1.1	-10.0	56.8*	2.2
CCCc1nnc(NC(=O)Cn2c(=O)sc3ccccc32)s1	-7.3	-0.3	-10.3	-3.5	4.5	46.0*
CCOC(=O)/C(C#N)=C/c1c(N2CCN(c3ccc(OC)cc3)CC2)nc2c(C)cccn2c1=O	/	25.0	/	-6.5	/	0.8
N=c1c(C(=O)NCC2CCCO2)cc2c(=O)n3ccccc3nc2n1C1CCCC1 (configuration not stated)	-20.2	-9.4	-29.0	-11.1	44.7*	0.1
c1ccc(CCN(Cc2ccccc2)Cc2nc(C3CC3)no2)cc1	-49.3	-5.4	-27.1	-5.3	14.0	38.0*
CCOC(=O)c1ccc(/C=N/O)[n+](Cc2ccccc2)c1	-2.2	-16.2	-0.2	-8.4	59.9*	5.7
O=C(NC1CC1)c1cccc2c1C(=O)c1ccc(N3CCC(Cc4ccccc4)CC3)cc1S2(=O)=O	30.5	78.1*	13.6	-0.6	14.0	46.2*
C=CCOc1ccc(/C=C2\SC(=S)N(NS(=O)(=O)c3ccccc3)C2=O)cc1	2.8	33.2	-0.6	-10.4	26.7	-2.1
Cc1cc(NC(=O)c2cc3cc([N+](=O)[O-])ccc3s2)no1	/	-12.0	/	-5.9	/	2.1
COc1cc(-c2nc3cnccn3c2Nc2ccc(C)cc2)ccc1O	-13.4	-4.4	-8.0	-6.4	7.3	23.1
Cc1ccc(S(=O)(=O)CCc2nnc(N)s2)cc1C	0.7	1.9	38.3*	1.0	17.7	6.8
COc1ccc(-n2c(C)nc3c(cnn3-c3ccc(Cl)cc3)c2=O)cc1	18.9	9.8	39.9*	-7.3	34.9	3.2
N=C(N)SCCc1cccc(CCSC(=N)N)c1	-5.2	5.1	-6.0	/	21.7	1.1
N#CC(C#N)=C1NC2(CCCCC2)Cc2ccccc21	-13.1	4.2	-7.8	-3.3	4.0	18.9
COc1cc(C2c3cc4c(cc3OC(Nc3ccc(C(=O)O)cc3)C2C)OCO4)cc(OC)c1OC (configuration not stated)	/	-27.9	/	-1.9	/	3.5
COc1ccc([C@H]2CC(=O)C=C(c3cccc(C(C)C)c3)C2)cc1OC	48.0*	66.1*	24.4	-11.8	5.6	5.1
CC(=O)NC12CC3CC(C1)CC(C(=O)Nc1cccc(S(=O)(=O)N4CCCCCC4)c1)(C3)C2	/	9.3	/	-2.4	/	1.1
CCOc1ccccc1Nc1nc(N)nc(Cl)c1CC	/	2.0	/	-4.7	/	-2.2
COc1ccc(-c2ccc3c(=O)cc(-c4ccsc4)oc3c2)cn1	13.9	11.8	-16.2	-3.0	63.1*	3.7
O=C1N=c2ccc(Br)cc2=C1c1sc(=O)[nH]c1O	-21.2	/	2.8	/	41.5*	/
CC1(C)CC(NCCN2CCN(C3=CC(=C(C#N)C#N)CC(C)(C)C3)CC2)=CC(=C(C#N)C#N)C1	-13.7	19.6	-13.3	-2.8	8.5	0.6
Cc1ccc(CNC(=O)C2CCC(=O)N(C3CCCC3)C2)c(F)c1F (configuration not stated)	-23.1	-14.4	-17.6	-9.9	14.1	0.0
O=C(NNC(=O)c1cc([N+](=O)[O-])ccc1Cl)c1cccs1	-4.3	-7.9	-3.6	4.9	46.1*	0.1
CC(C)c1cccc(C2=CC(=O)C[C@H](c3ccc(F)cc3)C2)c1	-5.8	52.0*	-27.0	-4.0	15.6	6.2
C=CC(O)Cc1c(C)n[nH]c1C (configuration not stated)	-3.6	0.2	-1.6	-6.5	3.5	10.1
